High-throughput results deposited in PubChem BioAssay by Broad Institute.
In the library only some 1.9% were active in any assay of this set; here they are far more common.
SR-BI DiI inh: blocks mouse SR-BI lipid uptake from DiI-HDL | Q61009 | ldlA[mSR-BI] CHO cells, DiI-HDL uptake fluorescence, 3 h | inhibition, % at 12.5 µM | actives 0.96% (n = 320,000);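 active = mean replicate inhibition of at least 70% and a set share of replicates each scoring 70 or more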;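 note: 0% = median of neutral control wells and 100% = median of positive control wells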
Rtt109 HAT inh: C. albicans Rtt109 histone acetyltransferase inhibition | Q5AAJ8 | purified Rtt109/Vps75, ThioGlo CoA-SH fluorescence, 4 h | inhibition, % at 34.9 µM | actives 0.16% (n = 330,000) | AID 540336;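 active = inhibition of at least 50% in every replicate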
Target sequence (Q5AAJ8 whole entry, looked up): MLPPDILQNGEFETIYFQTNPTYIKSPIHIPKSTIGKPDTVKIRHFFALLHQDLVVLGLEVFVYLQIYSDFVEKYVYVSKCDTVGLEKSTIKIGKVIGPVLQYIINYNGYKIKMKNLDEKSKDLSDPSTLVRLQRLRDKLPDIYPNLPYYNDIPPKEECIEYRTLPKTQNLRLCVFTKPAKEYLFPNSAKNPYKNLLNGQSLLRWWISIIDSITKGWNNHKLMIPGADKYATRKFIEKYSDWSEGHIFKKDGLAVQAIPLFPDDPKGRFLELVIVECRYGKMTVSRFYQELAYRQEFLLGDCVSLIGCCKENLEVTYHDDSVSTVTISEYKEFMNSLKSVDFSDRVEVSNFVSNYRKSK
PglD inh: inhibitors of Campylobacter jejuni PglD acetyltransferase | purified PglD enzyme, DTNB colorimetric CoA detection | inhibition, % at 12.5 µM | actives 0.098% (n = 360,000) | AID 602405; in the data active = inhibition above about 16%, passing the limit was not always enough
HIV Env fusion: inhibitors of HIV Env-mediated cell fusion | HeLa-JRFL Env/CEM21 cell fusion, luciferase | inhibition, % at 12.3 µM | actives 1.1% (n = 360,000) | AID 651610;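 active = mean replicate inhibition score of at least 50 and every replicate individually at or above 50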;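 note: 0% = plate neutral controls and 100% = maraviroc near 300 nM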
SR-BI DiI-HDL act: enhances SR-BI lipid uptake from DiI-HDL | actives 0.096% (n = 320,000) | AID 504775 | activation, % at 12.5 µM | CHO ldlA[mSR-BI] cells, DiI-HDL uptake fluorescence, 3 h; 100 = double the neutral-control signal;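 active = mean replicate activation of at least 60% and every replicate at or above 60%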;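 note: 0% = median plate neutral-control signal and 100% = twice that signal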
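material = CHO ldlA[mSR-BI] cells | medium = Ham's F12 with 0.5% BSA, HEPES 25 mM, pH 7.4 | reagent = fluorescent DiI-HDL, 10 µg/mL final | compound dosing = single-point compound dose | incubation = 3 h, 37 °C | measured by = bottom-read fluorescence, 550/595 nm | measure = HDL uptake via cellular fluorescence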
Glyco luc inh: blocks N-linked glycosylation in D54 reporter cells. D54 ERlucT glycosylation luciferase reporter, 24 h; percent of 100 nM tunicamycin response. reporter increase, % at 12.5 µM. actives 0.23% (n = 360,000);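 active = mean luciferase reporter signal, scaled so untreated is 0 and the glycosylation-blocking control 100, at or above a set limit in every replicate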;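 note: luciferase carries N-glycosylation sites so blocking glycosylation raises the light; 0% = median of neutral control wells and 100% = median of 100 nM tunicamycin wells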
Numbers without * were called inactive; [ ] = another dose, or the depositor's remark.

`O=C(CCN1CCCCC1)N[C@H]1CC[C@H](CCn2cc(-c3ccccc3)nn2)O[C@@H]1CO` gave PglD inh -2.0 and HIV Env fusion 77.5*[16.7 µM].
Screening NC(=S)NN=C1CCC(C2CCCCC2)CC1 (stereo not given) returned SR-BI DiI inh inconclusive, Rtt109 HAT inh 1.0, PglD inh -0.6, HIV Env fusion 8.4, SR-BI DiI-HDL act -74.9 and Glyco luc inh -3.6.
`COc1ccccc1NC(=O)N(C)C[C@@H]1Oc2ncc(Br)cc2C(=O)N([C@H](C)CO)C[C@H]1C` gave PglD inh -3.3 and HIV Env fusion -25.3[16.7 µM].
For CCCCOC(=O)c1ccc(-c2ccc(/C=N/NC(=S)NCC)o2)cc1 the results were SR-BI DiI inh 88.1*, Rtt109 HAT inh 8.0, HIV Env fusion -49.0, SR-BI DiI-HDL act -88.1 and Glyco luc inh -2.7.
For COc1cccc(CN(C)C(=O)c2cccc(S(=O)(=O)N3CCN(c4ccccc4)CC3)c2)c1OC the results were SR-BI DiI inh 48.4, Rtt109 HAT inh 14.8, PglD inh -6.0, SR-BI DiI-HDL act -48.4 and Glyco luc inh -0.5.
COc1ccc(-c2[nH]c(-c3ccc(Cl)cc3)nc2SCC(=O)Nc2nccs2)cc1 was read as SR-BI DiI inh 83.2*, Rtt109 HAT inh 1.3, PglD inh -1.0, HIV Env fusion -2.9, SR-BI DiI-HDL act -83.2 and Glyco luc inh 4.0.
`CCN(C(=O)C1CCN(c2nc(-c3ccc(OC)cc3)no2)CC1)c1ccc(OC)cc1` gave SR-BI DiI inh 21.7, Rtt109 HAT inh -7.4, PglD inh 1.8, HIV Env fusion 59.9*, SR-BI DiI-HDL act -21.7 and Glyco luc inh -3.6.
`CCOC(=O)c1c(N2C(=O)CC(Sc3ccccc3C(=O)O)C2=O)sc2c1CCCC2` (stereo not given) gave SR-BI DiI inh -8.4, Rtt109 HAT inh 88.3*, HIV Env fusion 22.1, SR-BI DiI-HDL act 8.4 and Glyco luc inh 0.8.
`COc1ccc(S(=O)(=O)Nc2cccc3c2O[C@@H](CN(C)S(=O)(=O)c2ccc(Cl)cc2)[C@H](C)CN([C@H](C)CO)C3=O)cc1` gave PglD inh -1.2 and HIV Env fusion -14.5[16.7 µM].
O=C(C[C@@H]1CC[C@@H]2[C@H](COC[C@H](O)CN2C(=O)c2ccc(F)cc2)O1)Nc1ccc(-c2ccccc2)cc1 was read as PglD inh -0.2 and HIV Env fusion 22.6[16.7 µM].
CCOc1ccccc1NC(=O)Nc1cccc(C(C)=O)c1 was read as SR-BI DiI inh 78.5*, Rtt109 HAT inh 3.7, PglD inh -3.8, HIV Env fusion -65.1, SR-BI DiI-HDL act -78.5 and Glyco luc inh -1.4.
O=S(=O)(N(Cc1ccccc1)[C@@H](CO)Cc1ccccc1)N(Cc1ccccc1)[C@@H](CO)Cc1ccccc1 was read as SR-BI DiI inh -29.6, Rtt109 HAT inh -5.7, PglD inh -2.9, HIV Env fusion 70.6*, SR-BI DiI-HDL act 29.7 and Glyco luc inh -1.0.
Screening O=C(Nc1ccc(Cl)c(S(=O)(=O)N2CCCCC2)c1)C1=COCCO1 returned SR-BI DiI inh -17.5, Rtt109 HAT inh 51.9*, PglD inh -2.6, HIV Env fusion -8.2, SR-BI DiI-HDL act 17.5 and Glyco luc inh -0.4.
For COC(=O)c1ccc(Oc2nc(Nc3ccc(C)c(C)c3)nc(N(C)C)n2)cc1 the results were SR-BI DiI inh 24.3, Rtt109 HAT inh -3.3, PglD inh 2.1, HIV Env fusion 64.7*, SR-BI DiI-HDL act -24.3 and Glyco luc inh 2.1.
Screening COc1ccc(CNC(=O)N(C)C[C@@H]2OCc3ccccc3-c3c(n(C)c4ccccc34)C(=O)N([C@H](C)CO)C[C@@H]2C)cc1 returned PglD inh 1.3 and HIV Env fusion 85.1*[16.7 µM].
For COc1ccc(N2CC(C(=O)Nc3cccc(S(=O)(=O)N4CCCC4)c3)CC2=O)c(OC)c1 (stereo not given) the results were SR-BI DiI inh 17.6, Rtt109 HAT inh 15.0, PglD inh -10.7, HIV Env fusion -11.7, SR-BI DiI-HDL act -17.5 and Glyco luc inh 1.8.
O=C(c1ccco1)N1CCN(C(=O)c2ccco2)CC1 was read as HIV Env fusion -13.5 and Glyco luc inh -0.8.
Screening C[C@H]1CN([C@@H](C)CO)C(=O)Cc2cc(NC(=O)Nc3ccccc3)ccc2O[C@H]1CN(C)C(=O)Nc1cccc2ccccc12 returned PglD inh 0.7 and HIV Env fusion -1.6[16.7 µM].
For COc1ccc(CCNCCC(c2ccccc2)c2ccccc2)cc1OC the results were PglD inh 1.2, HIV Env fusion -18.7 and Glyco luc inh 1.9.
